Experimental findings from ChEMBL document CHEMBL1137670, “First occurrence of an IMP metallo-beta-lactamase in Aeromonas caviae: IMP-19 in an isolate from France” (2007) are described below.

Values after ≈ are worked out from the molar mass of the structure shown.

What all share (format): functional
Test [1] has as its system Aeromonas caviae. Briefly: Antimicrobial activity against Aeromonas caviae A324R expressing metallo-beta-lactamase IMP-19 by broth dilution method. A digest of the protocol:
(§1)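 Beta-lactam MICs by standard broth dilution per CLSI criteria. Recombinant DH5alpha(pIP19) carries blaIMP-19 subcloned into pK18, selected on kanamycin 30 µg/ml plus ceftazidime 4 µg/ml. DH5alpha(pJDB2) carries the 35 kb native plasmid extracted by alkaline lysis.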
On the technique in general: In broth dilution the organism is exposed to a series of concentrations in liquid medium.

The test system of test [2] is Escherichia coli. Briefly: Antimicrobial activity against Escherichia coli DH5alpha expressing pIP19 containing Aeromonas caviae A324R metallo-beta-lactamase blaIMP-19 gene by broth dilution method. A digest of the protocol: as §1
In test [3] the test system is Aeromonas caviae. Briefly: Antimicrobial activity against Aeromonas caviae A324R by disk diffusion method. A digest of the protocol: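 Disk diffusion per CLSI criteria, read as inhibition zone diameter in mm.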
In general terms: A growth-free zone around the sample is the usual read-out of agar diffusion tests.

In test [4] the test system is Escherichia coli. Briefly: Antimicrobial activity against Escherichia coli DH5alpha expressing pJDB2 containing Aeromonas caviae A324R metallo-beta-lactamase gene by broth dilution method. A digest of the protocol:
as §1

Test [5] concerns Escherichia coli. As to the kind of experiment: Antimicrobial activity against Escherichia coli DH5alpha by broth dilution method. A digest of the protocol: as §1

What is called MIC is the lowest concentration that inhibits growth of the organism. Low readings indicate greater potency, high ones weaker potency. As for `C[C@H]1[C@H](NC(=O)/C(=N\OC(C)(C)C(=O)O)c2csc(N)n2)C(=O)N1S(=O)(=O)O` [AZTREONAM], the MIC with Aeromonas caviae [1] was 512 µg/mL (≈ 1180 µM); in the test with Escherichia coli [2] it was 256 µg/mL (≈ 588 µM); in the test on Escherichia coli [4] it was 256 µg/mL (≈ 588 µM). In addition, the “diameter of the inhibition zone (DIZ)” value in the test on Aeromonas caviae [3] was found to be 24 mm.
`Cc1nnc(SCC2=C(C(=O)O)N3C(=O)[C@@H](NC(=O)Cn4cnnn4)[C@H]3SC2)s1` [CEFAZOLIN]: the minimum inhibitory concentration (MIC) is 1020 µg/mL (≈ 2250 µM) in the test on Aeromonas caviae [1], 256 µg/mL (≈ 563 µM) with Escherichia coli [2], 256 µg/mL (≈ 563 µM) against Escherichia coli [4] and at most 1 µg/mL against Escherichia coli [5].
As to `CO[C@@]1(NC(=O)Cc2cccs2)C(=O)N2C(C(=O)O)=C(COC(N)=O)CS[C@@H]21` [CEFOXITIN], the MIC against Aeromonas caviae [1] amounted to 512 µg/mL (≈ 1200 µM); against Escherichia coli [2], 512 µg/mL (≈ 1200 µM); in the test with Escherichia coli [4], 256 µg/mL (≈ 599 µM); with Escherichia coli [5], 2 µg/mL (≈ 4.68 µM).
As for `CC(C)(O/N=C(\C(=O)N[C@@H]1C(=O)N2C(C(=O)[O-])=C(C[n+]3ccccc3)CS[C@H]12)c1csc(N)n1)C(=O)O` [CEFTAZIDIME], the MIC turned out to be 1020 µg/mL (≈ 1870 µM) in the test with Aeromonas caviae [1], 512 µg/mL (≈ 937 µM) against Escherichia coli [2], 128 µg/mL (≈ 234 µM) against Escherichia coli [4] and 4 µg/mL (≈ 7.32 µM) in the test on Escherichia coli [5].
On the same counts, the results for `O=C(O)[C@H]1/C(=C/CO)O[C@@H]2CC(=O)N21` [CLAVULANIC ACID] are 16 µg/mL (≈ 80.3 µM), 8 µg/mL (≈ 40.2 µM), 4 µg/mL (≈ 20.1 µM) and 0.5 µg/mL (≈ 2.51 µM).
Turning to `C[C@@H](O)[C@H]1C(=O)N2C(C(=O)O)=C(SCCNC=N)C[C@H]12` [IMIPENEM ANHYDROUS], the MIC came to 8 µg/mL (≈ 26.7 µM) with Aeromonas caviae [1], 0.25 µg/mL (≈ 0.835 µM) in the test with Escherichia coli [2] and 0.25 µg/mL (≈ 0.835 µM) against Escherichia coli [4]. Moreover, in the test on Aeromonas caviae [3], the “diameter of the inhibition zone (DIZ)” value came to 27 mm.
`C[C@@H](O)[C@H]1C(=O)N2C(C(=O)O)=C(S[C@@H]3CN[C@H](C(=O)N(C)C)C3)[C@H](C)[C@H]12` [MEROPENEM]: the MIC in the test on Aeromonas caviae [1] is 1020 µg/mL (≈ 2670 µM); with Escherichia coli [2] it was 512 µg/mL (≈ 1340 µM); against Escherichia coli [4], 256 µg/mL (≈ 668 µM); with Escherichia coli [5], at most 1 µg/mL.
For `CCN1CCN(C(=O)N[C@@H](C(=O)N[C@@H]2C(=O)N3[C@@H]2SC(C)(C)[C@@H]3C(=O)O)c2ccccc2)C(=O)C1=O` [PIPERACILLIN] the same measures were 256 µg/mL (≈ 495 µM), 2 µg/mL (≈ 3.86 µM), 8 µg/mL (≈ 15.5 µM) and 1 µg/mL (≈ 1.93 µM).
On the same counts, the results for `C[C@]1(Cn2ccnn2)[C@H](C(=O)O)N2C(=O)C[C@H]2S1(=O)=O` [TAZOBACTAM] are 1 µg/mL (≈ 3.33 µM), 0.5 µg/mL (≈ 1.67 µM), 0.5 µg/mL (≈ 1.67 µM) and at most 0.25 µg/mL.
On the same counts, the results for `CC1(C)S[C@@H]2[C@H](NC(=O)[C@H](C(=O)O)c3ccsc3)C(=O)N2[C@H]1C(=O)O` [TICARCILLIN] are 2050 µg/mL (≈ 5330 µM), 1020 µg/mL (≈ 2660 µM), 512 µg/mL (≈ 1330 µM) and 4 µg/mL (≈ 10.4 µM).
